Assay results gathered from unrelated publications.
Lines come from different studies, so protocols differ.
Observed: cell growth or viability

Compound	cell line	assay	setting	IC50 [µM]
COc1ccc(C(=O)c2cc3c(-c4ccccc4)c(OC)ccc3o2)cc1	L1210	–	48 h	2.8
COc1cc(Nc2nccc(-c3cnn4nc(OC)ccc34)n2)cc(C(F)(F)F)c1	NCI-H1838	ATP luminescence	–	> 3
CCN1C(=O)N(c2c(F)c(OC)cc(OC)c2F)Cc2cnc3[nH]c(CN4CCOCC4)cc3c21	MDA-MB-453	ATP luminescence	96 h	0.0764
COc1cc(N(C)CCN(C)C)c(NC(=O)/C=C/C(C)C)cc1Nc1nc(N2CCc3sccc3C2)c2sccc2n1	NCI-H460	MTT	–	> 50
COc1cc(-c2oc3cc(O)cc(O)c3c(=O)c2O)ccc1O	SCaBER	ATP luminescence	72 h	43.2
O=C1Nc2ccccc2C(=O)CCc2ccc(F)cc21	L6	–	–	110
O=c1ncccn1[C@@H]1O[C@H](CO)[C@@H](O)[C@H]1O	MEC1	–	48 h	195
O=C1C(=Cc2ccccc2)CN(C(=O)c2ccc(C(=O)N3CC(=Cc4ccccc4)C(=O)C(=Cc4ccccc4)C3)cc2)CC1=Cc1ccccc1	L1210	–	–	> 500
CC[C@@H](C)[C@H](N)C(=O)N1Cc2ccccc2C1	RS4-11	ATP luminescence	24 h	71.1
O=c1c(O)c(-c2ccc(O)c(O)c2)oc2cc(O)cc(O)c12	SCaBER	ATP luminescence	72 h	24.2
COc1ccccc1C(=O)c1cc2c(-c3ccccc3)c(O)ccc2o1	L1210	–	48 h	> 50
Nc1nc(Cl)nc2c1ncn2[C@@H]1O[C@H](CO)[C@@H](O)[C@@H]1F	GISTT1	resazurin	72 h	> 1
O=C(O)c1ccc2c(c1)C(=O)CCc1ccccc1C(=O)N2	L6	–	–	220
Nc1nc(F)nc2c1ncn2[C@@H]1O[C@H](COP(=O)(O)O)[C@@H](O)[C@@H]1O	GISTT1	–	72 h	0.53
O=C1Nc2ccc(OC(F)(F)F)cc2C(=O)CCc2ccccc21	L6	–	–	44
C#C[C@]1(O)CC[C@H]2[C@@H]3CCC4=Cc5oncc5C[C@]4(C)[C@H]3CC[C@@]21C	GISTT1	resazurin	72 h	> 1
CO/N=C1\CCc2ccccc2C(=O)Nc2ccccc21	L6	–	–	250
COc1cc(OC)cc(C(=O)c2cc3c(-c4ccccc4)c(O)ccc3o2)c1	L1210	–	48 h	19
CC(C)=CCC/C(C)=C/COc1ccc2ccc(=O)oc2c1	COLO 205	MTT	24 h	55.1
COc1cc(NS(C)(=O)=O)ccc1Nc1c2ccccc2nc2ccccc12	GISTT1	resazurin	72 h	0.31

Compound	cell line	assay	setting	IC50 [µM]
CCC(=O)Nc1cc(Nc2nc(Nc3cnn(C)c3)c3sccc3n2)c(OC)cc1N(C)CCN(C)C	NCI-H460	MTT	–	> 50
COc1cc([C@@H]2c3cc4c(cc3[C@@H](O[C@@H]3O[C@@H]5CO[C@@H](C)O[C@H]5[C@H](O)[C@H]3O)[C@H]3COC(=O)[C@H]23)OCO4)cc(OC)c1O	GISTT1	resazurin	72 h	> 1
O=C1Nc2ccc(C(F)(F)F)cc2C(=O)CCc2ccccc21	L6	–	–	9
CC(C)n1c(/C=C/C(O)CC(O)CC(=O)O)c(-c2ccc(F)cc2)c2ccccc21 (stereo not drawn)	L1210	MTS	96 h	2.3
CC(C)[C@H](N)c1nc2cc(-c3ccnc(Cl)c3)sc2c(=O)[nH]1	COLO 205	MTT	–	1.6
COc1cc2ccc(=O)oc2cc1OC	COLO 205	MTT	72 h	> 100
NC(=O)c1ccc2c(c1)C(=O)CCc1ccccc1C(=O)N2	L6	–	–	> 340
COc1cccc(C(=O)c2cc3c(-c4ccccc4)c(O)ccc3o2)c1	L1210	–	48 h	38
C#C[C@]1(CO)O[C@@H](n2cnc3c(N)nc(F)nc32)C[C@@H]1O	MDCK-II	MTT	48 h	377
O=c1[nH]cc(F)c(=O)[nH]1	L1210	–	48 h	0.49
CC(C)[C@H](N)c1nc2cc(-c3cn[nH]n3)sc2c(=O)[nH]1	COLO 205	MTT	–	3.79
COc1ccc2oc(C(=O)c3ccccc3)cc2c1-c1ccccc1	L1210	–	48 h	> 50
CC(=O)[C@]1(O)Cc2c(O)c3c(c(O)c2[C@@H](O[C@H]2C[C@H](N)[C@H](O)[C@H](C)O2)C1)C(=O)c1ccccc1C3=O	GISTT1	–	72 h	0.09
CCC(=O)Nc1cc(Nc2nc(N3CCc4sccc4C3)c3cccnc3n2)c(OC)cc1N1CCN(CCO)CC1	NCI-H460	MTT	–	> 50
COc1ccc2c(c1)C(=O)CCc1ccccc1C(=O)N2	L6	–	–	47
CC(C)C[C@H](NC(=O)[C@H](Cc1ccccc1)NC(=O)c1cnccn1)B(O)O	GISTT1	resazurin	72 h	< 0.07
CCOC(=O)c1ccc2c(c1)C(=O)CCc1ccccc1C(=O)N2	L6	–	–	15
COC(=O)Nc1nc2ccc(C(=O)c3ccccc3)cc2[nH]1	GISTT1	resazurin	72 h	0.81
CC(C)[C@H](N)C(=O)N1CCC[C@H]1B(O)O	RS4-11	ATP luminescence	24 h	0.147
